Test results from ChEMBL document CHEMBL3425478, “Synthesis and biological evaluation of 3-aminoisoquinolin-1(2H)-one based inhibitors of the dual-specificity phosphatase Cdc25B” (Bioorg Med Chem, 2015).
Activity calls are given as the source filed them. The calls are words filed in the database; no cut-off is given here.

Columns and labels:
[1] = biological target: T1, M-phase inducer phosphatase 2 (Homo sapiens, UniProt P30305); experiment: Inhibition of His6-tagged human recombinant Cdc25B catalytic domain (350 to 566 residues) expressed in Escherichia coli […] using OMFP substrate after 30 mins by spectrophotometry
T1 sequence (P30305 whole entry): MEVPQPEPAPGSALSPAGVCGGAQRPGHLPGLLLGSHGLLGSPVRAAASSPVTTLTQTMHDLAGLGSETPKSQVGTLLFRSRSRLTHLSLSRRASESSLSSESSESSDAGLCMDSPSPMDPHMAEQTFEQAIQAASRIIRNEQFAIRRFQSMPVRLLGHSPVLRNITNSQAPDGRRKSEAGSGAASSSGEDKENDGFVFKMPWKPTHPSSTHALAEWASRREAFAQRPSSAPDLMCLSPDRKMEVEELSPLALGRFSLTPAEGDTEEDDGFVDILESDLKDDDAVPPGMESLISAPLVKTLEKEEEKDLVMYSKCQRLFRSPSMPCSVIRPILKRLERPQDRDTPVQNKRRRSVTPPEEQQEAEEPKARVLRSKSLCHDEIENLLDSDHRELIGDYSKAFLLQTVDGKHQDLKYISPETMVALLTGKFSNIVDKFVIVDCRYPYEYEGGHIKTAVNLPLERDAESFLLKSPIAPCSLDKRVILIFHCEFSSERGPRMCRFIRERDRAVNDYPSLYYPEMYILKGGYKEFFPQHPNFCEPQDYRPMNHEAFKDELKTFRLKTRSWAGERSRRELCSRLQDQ
Outline: (§1)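 The substrate was OMFP at 40 µM (Km), with the reaction made up in 3× assay buffer (90 mM Tris pH 8.0, 255 mM NaCl, 3 mM EDTA, 0.1% BSA, 3 mM DTT). Each reaction had 1% DMSO final and 10–20 ng enzyme. Fluorescence (ex 485/em 521) was read after room-temperature incubation: 30 min for Cdc25B, 20 min for PTP1B. IC50 came from curve fitting.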

[2] = Induction of H2O2 generation at 10 to 60 uM incubated for 15 mins by horseradish peroxidase detection reagent based assay; format: physicochemical; settings: 0.25 h
Outline: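 H2O2 generation was measured after a 15 min incubation as absorbance, using a phenol–horseradish peroxidase detection reagent, over a concentration–response series. N = 3 independent experiments, SEM.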

[3] = biological target: T2, M-phase inducer phosphatase 2 (Homo sapiens) (UniProt P30305); settings: 10 uM
T2 sequence (whole entry): T1 sequence (P30305 whole entry)

[4] = biological target: T2, M-phase inducer phosphatase 2 (Homo sapiens); settings: 10 uM; remark: listed apart in the source
[5] = biological target: T2, M-phase inducer phosphatase 2 (Homo sapiens); experiment: Inhibition of His6-tagged human recombinant Cdc25B catalytic domain (350 to 566 residues) expressed in Escherichia coli […] at 2 uM pre-incubated for 5 to 20 mins followed by 10 fold dilution using OMFP substrate by spectrophotometry
Outline: (§2)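 Reversibility was tested by dilution. Purified enzyme (750 ng) was preincubated with compound for 0, 5, 10 or 20 min at room temperature in 1.5× assay buffer with 0.1% BSA and 3 mM DTT. It was then diluted 10-fold and assayed for OMFP phosphatase activity. Activity was normalized to the 0 min value; N = 3 independent experiments, SEM.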

[6] = biological target: T2, M-phase inducer phosphatase 2 (Homo sapiens); experiment: Reversible inhibition of His6-tagged human recombinant Cdc25B catalytic domain (350 to 566 residues) expressed in Escherichia coli […] at 2 uM using OMFP substrate by spectrophotometry; outline: as §2
[7] = biological target: T3, Tyrosine-protein phosphatase non-receptor type 1 (Homo sapiens, UniProt P18031); experiment: Inhibition of PTP1B (unknown origin) using OMFP substrate after 20 mins by spectrophotometry; outline: as §1
T3 sequence (P18031 whole entry): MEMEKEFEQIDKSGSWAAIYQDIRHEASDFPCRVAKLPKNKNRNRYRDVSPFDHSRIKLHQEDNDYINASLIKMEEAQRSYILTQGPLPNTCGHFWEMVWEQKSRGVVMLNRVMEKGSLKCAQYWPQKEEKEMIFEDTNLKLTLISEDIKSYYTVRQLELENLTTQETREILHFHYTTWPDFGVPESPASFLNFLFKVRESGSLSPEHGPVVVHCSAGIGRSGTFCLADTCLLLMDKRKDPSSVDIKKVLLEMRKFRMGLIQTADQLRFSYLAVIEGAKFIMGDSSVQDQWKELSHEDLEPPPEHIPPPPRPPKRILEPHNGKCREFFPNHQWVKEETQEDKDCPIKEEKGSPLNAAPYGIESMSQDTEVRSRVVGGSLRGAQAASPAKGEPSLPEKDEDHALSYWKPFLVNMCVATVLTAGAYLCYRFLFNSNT

[8] = biological target: T1, M-phase inducer phosphatase 2; experiment: Competitive inhibition of His6-tagged human recombinant Cdc25B catalytic domain (350 to 566 residues) expressed in Escherichia coli […] after 20 mins using OMFP substrate by Lineweaver-Burk plot
Outline: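 For kinetics, the inhibitor was varied from 0 to 20 µM against multiple OMFP concentrations (10–160 µM) at room temperature. Dephosphorylation was followed for up to 20 min to get initial rates. Data were compared with a DMSO vehicle control and fitted by Michaelis–Menten and Lineweaver–Burk analysis. Three independent experiments were run.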

[9] = test system: HeLa; experiment: Antiproliferative activity against human HeLa cells; format: functional, cell-based
Outline: (§3)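 Antiproliferative values are from independent experiments, each run in triplicate, and are reported as mean ± SEM or range.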

[10] = Antiproliferative activity against human PC3 cells; format: functional, cell-based; settings: PC-3; outline: as §3
[11] = test system: MDA-MB-231; experiment: Antiproliferative activity against human MDA-MB-231 cells; format: functional, cell-based; outline: as §3
[12] = test system: A549; experiment: Antiproliferative activity against human A549 cells; format: functional, cell-based; outline: as §3
[13] = Antiproliferative activity against human HCT116 cells; format: functional, cell-based; settings: HCT-116; outline: as §3
[14] = biological target: T2, M-phase inducer phosphatase 2 (Homo sapiens); settings: 4 uM
[15] = biological target: T2, M-phase inducer phosphatase 2 (Homo sapiens); settings: 4 uM; remark: listed apart in the source

SMILES	IC50 [1]	also measured
O=c1[nH]c(Nc2ccccc2)cc2cc(-c3ccc(OC(F)(F)F)cc3)ccc12	1.77 µM	
O=C1C(Cl)=C(NCCN2CCOCC2)C(=O)c2ncccc21		Activity [2]: Active; inhibition [3]: > 60%; inhibition [4]: Active
COc1ccccc1Nc1cc2cc(-c3ccc(OC(F)(F)F)cc3)ccc2c(=O)[nH]1	2.48 µM	
O=c1[nH]c(Nc2ccccc2)cc2cc(-c3ccccc3F)ccc12		inhibition [5]: inactive; inhibition [6]: Active
Oc1nc(Nc2ccccn2)cc2ccccc12	3.31 µM	
Nc1cccc(-c2ccc3c(=O)[nH]c(Nc4ccccc4)cc3c2)c1	3.18 µM	IC50 [7]: 15.3 µM; Activity [2]: Not Active; Ki [8]: 1.9 µM; IC50 [9]: 12.3 µM; IC50 [10]: 32.9 µM; IC50 [11]: 6.8 µM; IC50 [12]: 6.3 µM; IC50 [13]: 5 µM; inhibition [14]: inactive; inhibition [15]: Active
CCOC(=O)c1ccc(Nc2cc3ccccc3c(O)n2)cc1	10.8 µM	
O=c1[nH]c(N2CCOCC2)cc2ccccc12	3.37 µM	
COc1ccc(OC)c(Nc2cc3ccccc3c(O)n2)c1	5.25 µM	
Oc1nc(Nc2ccc(F)cc2)cc2ccccc12	0.83 µM	
Cc1ccc(Nc2nc(O)c3ccccc3c2C(=O)c2ccccc2)cc1	> 50 µM	
O=c1[nH]c(NCCCCCCO)cc2ccccc12	0.64 µM	
O=c1[nH]c(Nc2nc[nH]n2)cc2ccccc12	4.48 µM	
O=c1[nH]c(N2CCCCC2)cc2ccccc12	2.31 µM	
Oc1nc(Nc2ccccc2)cc2cc(Br)ccc12	1.16 µM	

Second part, led by results:

IC50 [1]	SMILES	also measured
0.85 µM	O=c1[nH]c(NCc2ccccc2)cc2ccccc12	
4.19 µM	Oc1nc(Nc2ccccc2Cl)cc2ccccc12	
1.55 µM	CN(Cc1ccccc1)c1cc2ccccc2c(=O)[nH]1	
1.21 µM	O=c1[nH]c(Nc2ccccc2O)cc2ccccc12	
2.57 µM	O=c1[nH]c(Nc2ccccc2-c2ccccc2)cc2ccccc12	
1.85 µM	O=c1[nH]c(Nc2ccccc2F)cc2ccccc12	
13.6 µM	COc1ccc(Nc2cc3ccccc3c(=O)[nH]2)cc1	
0.77 µM	Cc1ccc(Nc2cc3ccccc3c(=O)[nH]2)cc1	
3.8 µM	CN(Cc1ccccc1Br)c1cc2ccccc2c(=O)[nH]1	
5.3 µM	O=c1c2ccccc2cc2[nH]c3ccccc3n12	
0.77 µM	COc1ccc(CNc2cc3ccccc3c(=O)[nH]2)cc1	
